Laboratory results reported in ChEMBL document CHEMBL1128338, “Synthesis and activity of some antimalarial bisquinolines” (J Med Chem, 1995).

Columns and labels:
Plasmodium falciparum [1] = test: In vitro inhibition of chloroquine-resistant Plasmodium falciparum FAC8; format: functional, organism-based
How it was run: (§1)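 P. falciparum blood-stage cultures plated at c. 1% parasitemia, 2% hematocrit, exposed to a range of drug concentrations (compounds from 30 mM DMSO stocks; final DMSO <0.1%). Incubated 4 days with daily replacement of drug-containing medium. Growth curves run in duplicate; IC50 taken as concentration giving 50% growth inhibition.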

Plasmodium falciparum [2] = test: In vitro inhibition chloroquine-resistant Plasmodium falciparum K1; format: functional, organism-based; how it was run: as §1
Plasmodium falciparum [3] = test: In vitro inhibition of chloroquine-sensitive Plasmodium falciparum D-10; format: functional, organism-based; how it was run: as §1
[4] = Resistance index as the ratio of IC50 value against FAC8 to that of D10 strains.; format: functional
How it was run: (§2)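 Ratio of IC50 against the CQ-resistant strain (FAC8 or K1) to IC50 against CQ-sensitive D10. IC50s from 4-day growth assays at c. 1% parasitemia, 2% hematocrit, daily drug-medium replacement, duplicate growth curves.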

[5] = Resistance index as the ratio of IC50 value against K1 to that of D10 strains.; format: functional; how it was run: as §2

SMILES | IC50 (Plasmodium falciparum [1]) [µM] | IC50 (Plasmodium falciparum [2]) [µM] | IC50 (Plasmodium falciparum [3]) [µM] | Resistance index [4] | Resistance index [5]
CCN(CC)CCCC(C)Nc1ccnc2ccc(NC(=O)CCCCC(=O)Nc3ccc4nccc(NC(C)CCCN(CC)CC)c4c3)cc12 (stereo not given) | 10.3 | 15.9 | 9.6 | 1.1 | 1.7
CCN(CC)CCCC(C)Nc1ccnc2c(NC(=O)CCCCCCC(=O)Nc3cccc4c(NC(C)CCCN(CC)CC)ccnc34)cccc12 (stereo not given) | 0.35 | 0.6 | 0.38 | 0.9 | 1.6
CCN(CC)CCCC(C)Nc1ccnc2c(NC(=O)CCCCCCCCC(=O)Nc3cccc4c(NC(C)CCCN(CC)CC)ccnc34)cccc12 (stereo not given) | 0.31 | 0.29 | 0.26 | 1.2 | 1.1
CCN(CC)CCCC(C)Nc1ccnc2ccc(NC(=O)CCCCCCC(=O)Nc3ccc4nccc(NC(C)CCCN(CC)CC)c4c3)cc12 (stereo not given) | 5.2 | 7.4 | 5 | 1 | 1.5
CCN(CC)CCCC(C)Nc1ccnc2ccc(NC(=O)CCCCCCCCC(=O)Nc3ccc4nccc(NC(C)CCCN(CC)CC)c4c3)cc12 (stereo not given) | 3.8 | 8.4 | 5.7 | 0.7 | 1.5
CCN(CC)CCCC(C)Nc1ccnc2c(NC(=O)CCC(=O)Nc3cccc4c(NC(C)CCCN(CC)CC)ccnc34)cccc12 (stereo not given) | 1.2 | 2.5 | 0.5 | 2.2 | 5
CCN(CC)CCCC(C)Nc1ccnc2c(NC(=O)CCCCC(=O)Nc3cccc4c(NC(C)CCCN(CC)CC)ccnc34)cccc12 (stereo not given) | 0.12 | 0.23 | 0.13 | 0.9 | 1.8
CCN(CC)CCCC(C)Nc1ccnc2ccc(NC(=O)C(=O)Nc3ccc4nccc(NC(C)CCCN(CC)CC)c4c3)cc12 (stereo not given) | 1.8 | 2.2 | 2.6 | 0.7 | 0.8
CCN(CC)CCCC(C)Nc1ccnc2c(NC(=O)C(=O)Nc3cccc4c(NC(C)CCCN(CC)CC)ccnc34)cccc12 (stereo not given) | 1.9 | 2.3 | 1.3 | 1.4 | 1.7
